According to ChEMBL document CHEMBL1122501, “Potential antiatherosclerotic agents. 2. (Aralkylamino)- and (alkylamino) benzoic acid analogues of cetaben” (1983):

Legend:
[1] = biological target: T1, Sterol O-acyltransferase 1 (Rattus norvegicus) (UniProt O70536); experiment: In vitro inhibitory activity against acyl coenzyme A:cholesterol acyltransferase (ACAT); set-up: concentration or dose not given beside the values; settings: concentration not given here
T1 sequence (whole entry): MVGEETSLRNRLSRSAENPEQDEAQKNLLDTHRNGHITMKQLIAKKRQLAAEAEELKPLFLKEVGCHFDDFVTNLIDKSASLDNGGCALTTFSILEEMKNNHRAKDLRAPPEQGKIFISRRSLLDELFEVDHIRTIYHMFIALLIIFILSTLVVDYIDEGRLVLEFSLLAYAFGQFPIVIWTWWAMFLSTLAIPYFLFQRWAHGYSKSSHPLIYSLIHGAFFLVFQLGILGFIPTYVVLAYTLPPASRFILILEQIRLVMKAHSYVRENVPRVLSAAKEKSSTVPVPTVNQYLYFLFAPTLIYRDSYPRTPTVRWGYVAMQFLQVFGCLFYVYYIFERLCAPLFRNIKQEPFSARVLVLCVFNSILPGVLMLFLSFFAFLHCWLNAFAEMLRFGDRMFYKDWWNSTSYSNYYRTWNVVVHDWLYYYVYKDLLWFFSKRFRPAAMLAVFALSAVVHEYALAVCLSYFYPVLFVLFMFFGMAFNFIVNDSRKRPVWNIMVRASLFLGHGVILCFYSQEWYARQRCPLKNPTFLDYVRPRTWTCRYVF
Outline: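 ACAT enzyme from rat adrenal homogenate in 0.2 M KH2PO4 buffer pH 7.4, 1000g 15 min 5 °C supernatant (microsomal fraction). Supernatant + BSA (50 mg/mL) + compound at final 5.2 μg/mL + buffer preincubated 10 min 37 °C; [14C]oleoyl-CoA (0.4 μCi) added, 30 min 37 °C. Lipids extracted, TLC; cholesteryl ester zone counted. Mean % inhibition vs no-compound control; Student's t test.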

Rattus norvegicus [2] = experiment: In vivo Triglyceride lowering activity at dose as 0.025 % of the diet; type: functional
Outline: (§1)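 Male CFE or CD-1 Sprague-Dawley rats, 140-150 g; 8 per control group, 4 per test group. Compound mixed into ground chow (w/w) via MeOH-CHCl3 (1:3) solution, solvent evaporated; controls got solvent-treated chow. Fed ad libitum 5 days, food intake monitored, killed fed and bled. Serum sterols and triglycerides by adapted autoanalyzer methods; mean percent of control, Student's t test.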

Rattus norvegicus [3] = experiment: In vivo Sterol lowering activity at dose as 0.025 % of the diet.; type: functional; outline: as §1
Rattus norvegicus [4] = experiment: In vivo Sterol lowering activity at dose as 0.05 % of the diet.; type: functional; outline: as §1
Rattus norvegicus [5] = experiment: In vivo Sterol lowering activity at dose as 0.10 % of the diet.; type: functional; outline: as §1
Rattus norvegicus [6] = experiment: In vivo triglyceride lowering activity dosed at 0.05 % of the diet; type: functional; outline: as §1
Rattus norvegicus [7] = experiment: In vivo triglyceride lowering activity dosed at 0.10 % of the diet; type: functional; outline: as §1
Rattus norvegicus [8] = experiment: In vivo Triglyceride lowering activity at dose as 0.017 % of the diet.; type: functional; outline: as §1
Rattus norvegicus [9] = experiment: In vivo Sterol lowering activity at dose as 0.017 % of the diet.; type: functional; outline: as §1
Rattus norvegicus [10] = experiment: In vivo Triglyceride lowering activity at dose as 0.05 % of the diet.; type: functional; outline: as §1
Rattus norvegicus [11] = experiment: In vivo triglyceride lowering activity, dosed at 0.10 % of the diet.; type: functional; outline: as §1
Rattus norvegicus [12] = experiment: In vivo triglyceride lowering activity, dosed at 0.03 % of the diet; type: functional; outline: as §1
Rattus norvegicus [13] = experiment: In vivo Sterol lowering activity at dose as 0.05 % of the diet; type: functional; outline: as §1
Rattus norvegicus [14] = experiment: In vivo sterol lowering activity dosed at 0.10 % of the diet; type: functional; outline: as §1
Rattus norvegicus [15] = experiment: In vivo Sterol lowering activity at dose as 0.01 % of the diet; type: functional; outline: as §1
Rattus norvegicus [16] = experiment: In vivo Sterol lowering activity at dose as 0.03 % of the diet; type: functional; outline: as §1
Rattus norvegicus [17] = experiment: In vivo Triglyceride lowering activity at dose as 0.01 % of the diet; type: functional; outline: as §1

| Structure (SMILES) | inhibition [1] [%] | Diet (Rattus norvegicus [2]) [%] | Diet (Rattus norvegicus [3]) [%] | Diet (Rattus norvegicus [4]) [%] | serum sterol, percent of control (Rattus norvegicus [5]) [%] | Diet (Rattus norvegicus [6]) [%] | serum triglycerides, percent of control (Rattus norvegicus [7]) [%] | Diet (Rattus norvegicus [8]) [%] | Diet (Rattus norvegicus [9]) [%] | Diet (Rattus norvegicus [10]) [%] | Diet (Rattus norvegicus [11]) [%] | serum triglycerides, percent of control (Rattus norvegicus [12]) [%] | Diet (Rattus norvegicus [13]) [%] | serum sterol, percent of control (Rattus norvegicus [14]) [%] | Diet (Rattus norvegicus [15]) [%] | Diet (Rattus norvegicus [16]) [%] | Diet (Rattus norvegicus [17]) [%] |
| --- | --- | --- | --- | --- | --- | --- | --- | --- | --- | --- | --- | --- | --- | --- | --- | --- | --- |
| O=C(O)c1ccc(NCCCc2ccc(OCc3ccccc3)cc2)cc1 | 2 | 67 | 90 | 96 | 93 | 69 | 60 | – | – | – | – | – | – | – | – | – | – |
| O=C(O)c1ccc(NCCc2cccs2)cc1 | 5 | – | – | 81 | 88 | – | – | 121 | 74 | 97 | 103 | – | – | – | – | – | – |
| O=C(O)c1ccc(NCc2ccccc2)cc1 | 2 | – | – | – | – | 62 | 65 | 92 | 101 | – | – | – | 86 | 87 | – | – | – |
| CCOC(=O)c1ccc(NC/C=C/c2ccccc2)cc1 | – | 73 | 92 | 86 | – | 58 | 60 | – | – | – | – | – | – | 84 | – | – | – |
| O=C(O)c1ccc(NCCc2cccc3ccccc23)cc1 | – | – | – | 108 | 93 | 67 | 63 | 89 | 108 | – | – | – | – | – | – | – | – |
| C=CCCCCCCCC/C=C/CCCNc1ccc(C(=O)[O-])cc1.[Na+] | – | 106 | – | – | – | 90 | 87 | – | – | – | – | – | – | 86 | 88 | 92 | – |
| O=C(O)c1ccc(NCCCCc2cccs2)cc1 | 10 | – | – | 98 | 77 | – | – | 94 | 90 | 89 | 90 | – | – | – | – | – | – |
| CCCCCCCCc1ccc(CNc2ccc(C(=O)O)cc2)s1 | 15 | – | – | – | – | – | 70 | – | – | – | – | 70 | – | <72 | 85 | <76 | 82 |
| O=C(O)c1ccc(NCc2ccc(OCc3ccccc3)cc2)cc1 | 16 | – | 93 | 98 | 97 | 85 | 89 | 91 | – | – | – | – | – | – | – | – | – |
| CCOC(=O)c1ccc(NCCCCCCCCCCCn2ccnc2)cc1 | < 72 | – | – | – | – | – | <57 | – | – | – | – | 92 | – | 89 | 89 | 100 | 78 |

More lines, main results first:

| inhibition [1] [%] | Structure (SMILES) | Diet (Rattus norvegicus [2]) [%] | Diet (Rattus norvegicus [3]) [%] | Diet (Rattus norvegicus [4]) [%] | serum sterol, percent of control (Rattus norvegicus [5]) [%] | Diet (Rattus norvegicus [6]) [%] | serum triglycerides, percent of control (Rattus norvegicus [7]) [%] | Diet (Rattus norvegicus [8]) [%] | Diet (Rattus norvegicus [9]) [%] | Diet (Rattus norvegicus [10]) [%] | Diet (Rattus norvegicus [11]) [%] | serum triglycerides, percent of control (Rattus norvegicus [12]) [%] | Diet (Rattus norvegicus [13]) [%] | serum sterol, percent of control (Rattus norvegicus [14]) [%] | Diet (Rattus norvegicus [15]) [%] | Diet (Rattus norvegicus [16]) [%] | Diet (Rattus norvegicus [17]) [%] |
| --- | --- | --- | --- | --- | --- | --- | --- | --- | --- | --- | --- | --- | --- | --- | --- | --- | --- |
| 45 | CCOC(=O)c1ccc(NCc2ccccc2)cc1 | – | – | – | – | – | – | 97 | 108 | – | 78 | 88 | 90 | 86 | – | – | – |
| 64 | CCOC(=O)c1ccc(NCCCc2ccccc2OC)cc1 | 61 | 96 | 107 | 107 | – | – | – | – | 66 | 74 | – | – | – | – | – | – |
| 61 | CCOC(=O)c1ccc(NCCCc2ccccc2)cc1 | 77 | 94 | – | – | 56 | 57 | – | – | – | – | – | 77 | 79 | – | – | – |
| 45 | CCOC(=O)c1ccc(NCc2ccc(OCc3ccccc3)cc2)cc1 | – | – | 100 | – | 85 | – | 97 | 105 | – | 92 | – | – | 91 | – | – | – |
